Experimental data of several laboratories.

CC(C)(C)[C@H](N)C(=O)Nc1ccccc1/N=c1\cc(-c2ccc3c(c2)OCO3)oc2ccccc12  inhibition (MDA-MB-468; cell growth or viability, CCK-8; 1 µM): -1.02%
Cc1ccc(-c2nn(Cc3ccccc3)c3ccccc23)o1  inhibition (RBE; cell growth or viability, ATP luminescence; 46 µM, 72 h): 59%
Cc1n[nH]c2ccc3nc(-c4ccc(C(=O)NCCN(C)C)cc4F)c4c(c3c12)CCCC4  GI50 (MV4-11; cell growth or viability, resazurin; 72 h): 27 nM
OCc1ccc(N(Cc2ccc(F)cc2)CC2CC2)cc1Cl  inhibition (RBE; cell growth or viability, ATP luminescence; 46 µM, 72 h): 55%
O=C(O)c1cn(C2CC2)c2cc(N3CCNCC3)c(F)cc2c1=O  inhibition zone (Escherichia coli; microbial growth, well diffusion; ATCC25922; 100 µg/mL): 35 mm
NCCCCC(=O)Nc1ccccc1/N=c1\cc(-c2ccc3c(c2)OCO3)oc2ccccc12  inhibition (MDA-MB-468; cell growth or viability, CCK-8; 1 µM): -0.27%
O=C(NCCN1CCCC1)c1ccc(-c2nc3ccc4[nH]ncc4c3c3c2CCCC3)cc1  GI50 (MV4-11; cell growth or viability, resazurin; 72 h): 366 nM
NCCC(=O)Nc1ccccc1/N=c1\cc(-c2ccc3nc(N)oc3c2)oc2ccc(F)cc12  inhibition (MDA-MB-468; cell growth or viability, CCK-8; 1 µM): 59.8%
COCc1ccc(-c2nn(Cc3ccccc3)c3ccccc23)o1  inhibition (RBE; cell growth or viability, ATP luminescence; 46 µM, 72 h): 49%
Cc1n[nH]c2ccc3nc(-c4ccc(C(=O)NCCN(C)C)cc4)c4c(c3c12)CCCC4  GI50 (MV4-11; cell growth or viability, resazurin; 72 h): 8 nM
C[C@H](N)C(=O)Nc1ccccc1/N=c1\cc(-c2ccc3c(c2)OCO3)oc2ccccc12  inhibition (MDA-MB-468; cell growth or viability, CCK-8; 1 µM): 6.3%
Cc1ccccc1Cn1nc(-c2ccc(CO)o2)c2ccccc21  inhibition (RBE; cell growth or viability, ATP luminescence; 46 µM, 72 h): 61%
O=C(NCCN1CCCCC1)c1ccc(-c2nc3ccc4[nH]ncc4c3c3c2CCCC3)cc1  GI50 (MV4-11; cell growth or viability, resazurin; 72 h): 1700 nM
